Screens: PubChem BioAssay, several laboratories
CCR6 antag: antagonists of human CCR6 receptor. P51684. CHO-K1 CCR6 PathHunter beta-arrestin, luminescence, CCL20-stimulated. inhibition, % at 20 µM. hit rate 0.49% among 340,000. AID 493098;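 active = compounds whose inhibition of the agonist-driven luminescence signal at 20 µM reaches about 50%, limit read from the data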;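 note: cells stimulated with CCL20 at 14 nM final; plate controls were DMSO with CCL20 for no effect and DMSO without agonist for full effect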
Target sequence (P51684 whole entry, looked up): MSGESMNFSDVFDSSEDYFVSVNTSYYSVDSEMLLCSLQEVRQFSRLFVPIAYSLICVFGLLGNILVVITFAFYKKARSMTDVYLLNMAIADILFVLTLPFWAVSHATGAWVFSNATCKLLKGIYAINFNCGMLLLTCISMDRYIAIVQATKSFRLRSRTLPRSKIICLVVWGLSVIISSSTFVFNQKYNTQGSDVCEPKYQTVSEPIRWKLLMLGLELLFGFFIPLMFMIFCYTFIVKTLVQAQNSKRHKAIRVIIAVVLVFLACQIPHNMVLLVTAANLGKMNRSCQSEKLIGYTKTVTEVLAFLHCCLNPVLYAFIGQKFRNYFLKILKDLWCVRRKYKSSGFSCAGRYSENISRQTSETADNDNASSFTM
APJ antagonist: antagonists of human APJ apelin receptor; P35414; CHO-K1 APJ beta-arrestin complementation, luminescence; inhibition, % at 20 µM; hit rate 0.32% among 330,000;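 active = inhibition above about 40% at 20 µM, limit read from the data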;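 note: cells challenged with 10 nM apelin-13 agonist together with compound; plate controls were apelin-13 plus DMSO wells for no effect and DMSO wells lacking apelin-13 for full effect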
APJ agonist: activates the human apelin receptor APJ; activation, % at 20 µM; hit rate 0.11% among 330,000; CHO-K1 APJ PathHunter beta-arrestin, luminescence; 0% DMSO wells, 100% apelin; P35414;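 active = activation more than six SD over the plate average, tested at 20 µM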;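 note: 0% = DMSO alone and 100% = apelin-13 at 10 nM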
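Test system – PathHunter CHO-K1 APJ (AGTRL-1) beta-arrestin reporter cells · Input – 1000 cells/well · Compound – single test compound dose, 20 µM final, 1% DMSO · Times – compound stimulation 90 min at 25 °C, detection 60 min · Technique – beta-gal luminescence · Read-out basis – APJ–arrestin association signal · Control set – negative DMSO alone, positive Apelin-13 at 10 nM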
EBI2 block: EBI2 (human) antagonism; P32249; EBI2 beta-arrestin recruitment, luminescence, 7a,25-OHC stimulated; inhibition, % at 5 µM; hit rate 0.81% among 360,000; AID 651636; in the data active = inhibition above about 38%;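 note: enzyme fragment complementation signal reports receptor beta-arrestin coupling in cells; 0% = agonist plus DMSO wells and 100% = wells without agonist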
Target sequence (P32249 whole entry, looked up, the tested form may be a part): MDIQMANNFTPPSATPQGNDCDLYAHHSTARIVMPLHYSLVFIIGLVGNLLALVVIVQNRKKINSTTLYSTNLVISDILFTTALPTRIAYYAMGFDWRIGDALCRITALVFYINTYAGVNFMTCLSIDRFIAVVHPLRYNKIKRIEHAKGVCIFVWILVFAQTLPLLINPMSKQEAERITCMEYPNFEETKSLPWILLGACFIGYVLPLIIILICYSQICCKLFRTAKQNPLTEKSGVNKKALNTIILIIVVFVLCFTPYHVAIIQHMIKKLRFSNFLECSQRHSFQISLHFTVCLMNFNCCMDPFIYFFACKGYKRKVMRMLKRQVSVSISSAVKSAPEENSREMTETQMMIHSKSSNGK
HTR2A ag: activates the mouse 5-HT2A serotonin receptor; CHO-K1 mHTR2A beta-arrestin complementation, luminescence; percent of 30 µM serotonin response; activation, % at 7.6 µM; P35363; hit rate 0.66% among 360,000;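 active = activation above a run cutoff, the mean activation of all tested compounds plus 3 SD, cut at about 14% in these data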;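 note: 0% = plate median of compound wells and 100% = 30 µM serotonin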
CXCR6 inh: CXCR6 (human) receptor inhibition; O00574; CHO-K1 PathHunter CXCR6 beta-arrestin, luminescence; hit rate 0.36% among 360,000; inhibition, % at 20 µM; in the data active = inhibition above about 34%, passing the limit was not always enough;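 note: antagonist mode with CXCL16 agonist at 10 nM final; 0% = 10 nM CXCL16 with DMSO and 100% = unstimulated wells without agonist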
APJ antag conf: APJ receptor antagonism confirmation; shares compounds with APJ antagonist; hit rate 66% among 950; APJ beta-arrestin recruitment, luminescence, antagonist mode; inhibition, % at 20 µM; in the data active = inhibition above about 50%
Starred values were filed as active, the others as inactive; nt = no result given. In the library only some 2.2% were active in any assay of this set; here they are far more common.

SMILES	CCR6 antag	APJ antagonist	APJ agonist	EBI2 block	HTR2A ag	CXCR6 inh	APJ antag conf
Clc1ccc(-c2ccccc2)cn1	0.3	-0.2	-1.4	0.8	8.4	-5.7	nt
CN1C(=O)/C(=C2/C=Cc3ccccc3N2CCCS(=O)(=O)O)SC1=S	58.0*	47.1*	-8.5	-0.3	-9.8	37.5	95.9*
CC(=O)C1CN(S(=O)(=O)c2ccc(C)cc2)C(c2ccccc2)CC1C (centres undefined)	nt	nt	nt	8.0	-9.9	nt	nt
CCC(=O)Nc1ccc(S(=O)(=O)N2CCCCC2)cc1OC	-10.4	41.2*	-3.7	0.8	-1.9	11.4	-33.9
CN1C(=O)/C(=C/c2ccc(O)c([N+](=O)[O-])c2)N(C)C1=S	56.8*	46.4*	-8.4	2.5	0.3	43.1*	84.8*
Cc1ccc(S(=O)(=O)Nc2cccc3cccnc23)c([N+](=O)[O-])c1	49.4	58.4*	-24.0	23.4	-7.1	29.9	55.8*
CC(=O)c1cccc(Nc2nc(-c3cccc([N+](=O)[O-])c3)cs2)c1	5.9	51.8*	-18.0	26.8	-1.4	1.5	-20.8
O=S1(=O)CC(N2CCCCC2)CN1Cc1cn(Cc2ccc(C(F)(F)F)cc2)nn1 (centres undefined)	nt	nt	nt	-12.9	-3.3	-5.9	nt
COC(C(=O)N/N=C(\C)c1ccc(O)cc1)c1ccccc1 (centres undefined)	-1.5	-5.0	-1.1	-0.9	-0.3	-4.9	nt
COc1cccc(OCc2nc3ccccc3c(=O)n2N)c1	-10.6	42.8*	-1.7	-13.5	2.9	2.4	-31.5
Cn1cccc1Cc1nnc(SCC(=O)NCc2ccc(F)cc2)n1-c1ccc(F)cc1	-1.5	58.0*	-0.9	18.8	0.6	-1.4	14.0
O=[N+]([O-])c1cccc(N/N=C/c2cc([N+](=O)[O-])ccc2O)c1	45.5	46.5*	-5.7	14.9	10.2	21.7	48.8
CCN(CCCNc1cc2c(c(N)c1S(=O)(=O)O)C(=O)c1ccccc1C2=O)c1ccccc1	nt	nt	nt	-9.9	-10.2	35.4	nt
COc1ccc(CNc2ccc(-c3ccccc3OC)nn2)cc1	-4.2	-12.9	0.0	10.1	1.4	-2.8	nt
CC(=O)C1=CCC(c2ccc(Cl)cc2)N(S(=O)(=O)c2ccccc2C)C1 (centres undefined)	nt	nt	nt	-0.3	-5.8	4.1	nt
O=C(CCN1C(=O)/C(=C/c2ccc(Cl)cc2)SC1=S)NC1C=CS(=O)(=O)C1 (centres undefined)	9.3	1.8	4.6	-2.6	5.7	5.2	nt
CS(=O)(=O)Nc1ccc(S(=O)(=O)NC2CCCCC2)cc1	3.5	46.0*	-2.7	-3.9	1.9	-6.6	27.9
Clc1ccc2nc(-c3ccccc3)c(CC3CCCCC3)n2c1	nt	nt	nt	-8.7	-1.0	0.8	nt
CCc1nc2sc3c(c2c(=O)n1N)CC(C)(C)OC3	-1.3	-7.2	-1.3	4.7	-0.1	-4.2	nt
CCCCCCCc1ccc(C2NC(=S)NC3=C2C(=O)c2ccccc23)cc1 (centres undefined)	13.0	56.2*	-5.0	nt	nt	nt	23.2
Cc1ccc(O)c(-c2cc(C(=O)NCc3ccc4c(c3)OCO4)[nH]n2)c1	11.3	45.3*	-3.5	7.8	2.2	-5.0	-2.8
Cc1ccc(C)c(NC(=S)N/N=C2/CCCCc3ccccc32)c1	34.4	46.6*	-9.5	29.9	-23.3	27.2	83.7*
CC1(C(=O)NCc2ccccc2Br)CCN1Cc1ccc(-c2ccccn2)cc1 (centres undefined)	nt	nt	nt	15.5	-2.2	-9.2	nt
CCCN(CCC)Cc1cc(=O)oc2cc(OC)ccc12	nt	nt	nt	5.2	2.0	-6.1	nt
CCCOc1c(Br)cc(C(=O)OCc2cc(=O)n3ccsc3n2)cc1OC	2.5	nt	nt	1.2	1.8	-0.2	nt
SMILES	CCR6 antag	APJ antagonist	APJ agonist	EBI2 block	HTR2A ag	CXCR6 inh	APJ antag conf
O=C1OCC(CO)(CO)N=C1NNc1cc(Cl)ccc1Cl	33.5	69.8*	-11.4	2.1	4.7	31.7	74.1*
CCN(CC)S(=O)(=O)c1ccc(NC(=O)c2ccc(Sc3nncn3C)c([N+](=O)[O-])c2)cc1	16.8	-29.5	4.5	-9.0	-4.5	-7.6	nt
O=C1Nc2ccccc2N(C(=O)c2ccc(-c3ccccc3)cc2)C1c1nc2ccccc2[nH]1 (centres undefined)	nt	nt	nt	6.8	-0.9	-3.0	nt
CC1=Nc2ccccc2/C1=C/c1sc(=N)n(-c2nccs2)c1O	48.9	46.3*	-10.7	8.9	-7.4	17.5	52.8*
O=C(NC(O)C(=O)c1ccccc1)c1cccs1 (centres undefined)	40.8	48.1*	-11.4	-1.7	-2.7	20.9	25.1
NNc1nc(-c2ccccc2)cc(-c2ccc(Br)cc2)n1	36.8	72.8*	-12.8	22.5	2.4	11.8	104.6*
CC(C)Cc1nnc(NC(=O)c2cc(-c3ccccc3)nc3ccccc23)s1	-5.0	8.0	-3.3	-9.2	-0.7	-2.0	nt
CC(C)(C)N1C(=O)c2ccccc2NC(=O)C1C(=O)NCCOc1ccccc1 (centres undefined)	nt	nt	nt	-4.7	13.9	nt	nt
CCOC(=O)c1cc(OCC)c2c(ccc3cc(OC)ccc32)n1	nt	nt	nt	9.1	1.7	3.6	nt
O=c1ccc(-c2nc3ccccc3n2C(CCc2ccccc2)c2nc3ccccc3[nH]2)c[nH]1 (centres undefined)	nt	nt	nt	-11.2	-2.4	nt	nt
Oc1ccc(N=Nc2ccccc2C(F)(F)F)c2cccnc12	57.8*	48.5*	-11.2	14.7	-0.2	21.8	103.3*
O=C(OCC(=O)c1ccc(Cl)cc1Cl)c1ccc2c(c1)C(=O)N(c1cccc3ncccc13)C2=O	44.1	55.5*	-9.0	35.8	0.3	8.5	72.8*
CC(C)Cc1nc2oc3c(Cl)ncnc3c2c2c1CCC2	22.7	40.8*	-2.1	48.3*	-0.1	14.8	86.4*
CC(=O)N(CCc1ccccc1)c1ccc2c(c1)C1CC2CCN1C(=O)OCc1ccccc1 (centres undefined)	nt	nt	nt	26.0	-6.0	7.8	nt
O=C(CCC(=O)OCC(=O)c1ccc(Cl)cc1Cl)Nc1cccc2cccnc12	62.4*	64.3*	-11.6	8.9	5.1	12.0	92.4*
O=C(OCC(=O)c1ccc(Cl)cc1Cl)c1ccccn1	47.6	61.8*	-10.2	10.4	-0.9	26.1	88.7*
CC1=C/C(=C(/c2cc(C)c(O)c(Br)c2)c2ccccc2S(=O)(=O)O)C=C(Br)C1=O	64.0*	45.6*	-10.5	16.1	-3.4	43.2*	86.4*
Cc1ccc2c(c1)C(=O)C(=O)N2c1ccc(Cl)cc1	29.6	44.6*	-9.2	5.9	-2.1	15.2	85.9*
Cc1ccc([C@@H]2C[C@H]3[C@@H](CN2S(=O)(=O)c2ccc(C)cc2)C(=O)C[C@@H](c2ccc(Cl)cc2)N3S(=O)(=O)c2ccccc2C)cc1	nt	nt	nt	4.9	-1.8	2.5	nt
CC(=O)Nc1ccc(Cc2ccc3[nH]c(=O)cc(C)c3c2)cc1	nt	43.8*	-2.7	nt	nt	nt	8.5
CC(=O)NC(C)(c1ccccc1)c1nc(-c2cccc(C(F)(F)F)c2)cs1 (centres undefined)	nt	nt	nt	19.1	-8.6	-8.0	nt
CCC(C)N=C1SCC(C)(/C=N/O)S1 (centres undefined)	-1.8	-4.8	0.5	-4.0	9.7	-8.2	nt
